The source made the active and inactive calls. No cut-off for these calls is given here.
Experiments:
CCRF-CEM = assay: Antiproliferative activity against human CEM cells after 48 hrs by Coulter counting analysis; type: cell-based
HeLa = assay: Antiproliferative activity against human HeLa cells after 48 hrs by Coulter counting analysis; type: functional, cell-based
FM3A = assay: Antiproliferative activity against mouse FM3A cells after 48 hrs by Coulter counting analysis; type: functional, cell-based
MOLT-4 = assay: Antiproliferative activity against human MOLT4 cells after 48 hrs by Coulter counting analysis; type: functional, cell-based; conditions: MOLT-4, 48 h
K562 [1] = assay: Induction of apoptosis in human K562 cells assessed as phosphatidylserine externalization up to 3 uM after 24 hrs using annexin-V-FITC staining by flow cytometry; type: functional, cell-based
K562 [2] = assay: Induction of apoptosis in human K562 cells assessed as phosphatidylserine externalization up to 3 uM after 48 hrs using annexin-V-FITC staining by flow cytometry; type: functional, cell-based
L1210 = assay: Antiproliferative activity against mouse L1210 cells after 48 hrs by Coulter counting analysis; type: functional, cell-based; conditions: L1210, 48 h
[3] = Solubility of the compound; type: physicochemical
[4] = Inhibition of bovine brain tubulin polymerization; design: species or system Bos taurus
K562 [5] = assay: Cell cycle arrest in human K562 cells assessed as accumulation at G0-G1 phase at IC75 after 72 hrs using propidium iodide staining by flow cytometry; type: functional
Summary of the method: (§1)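 K562 cells were cultured 72 h with or without compound, then stained with propidium iodide and analysed by flow cytometry. The proportions of cells in sub-G1, G0–G1, S and G2-M were read from DNA histograms and compared with untreated controls.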

K562 [6] = assay: Induction of apoptosis in human K562 cells assessed as phosphatidylserine externalization at 0.2 uM after 3 days using annexin-V-FITC staining by flow cytometry; type: functional, cell-based
K562 [7] = assay: Antiproliferative activity against human K562 cells after 48 hrs by Coulter counting analysis; type: functional, cell-based; conditions: K562, 48 h
K562 [8] = assay: Cell cycle arrest in human K562 cells assessed as accumulation at subG1 phase at IC75 after 72 hrs using propidium iodide staining by flow cytometry; type: functional; summary of the method: as §1
K562 [9] = assay: Cell cycle arrest in human K562 cells assessed as accumulation at G2-M phase at IC75 after 72 hrs using propidium iodide staining by flow cytometry; type: functional; summary of the method: as §1
K562 [10] = assay: Cell cycle arrest in human K562 cells assessed as accumulation at S phase at IC75 after 72 hrs using propidium iodide staining by flow cytometry; type: functional; summary of the method: as §1
K562 [11] = assay: Induction of apoptosis in human K562 cells assessed as caspase 3 activation at 0.6 uM after 48 hrs by flow cytometry; type: functional, cell-based
Summary of the method: (§2)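 K562 cells were treated with compound for 24 h and 48 h, then harvested. Cells were stained with a FITC-conjugated monoclonal antibody against the active fragment of human caspase-3 and analysed by flow cytometry against untreated controls.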

K562 [12] = assay: Induction of apoptosis in human K562 cells assessed as caspase 3 activation at 0.6 uM after 24 hrs by flow cytometry; type: functional, cell-based; summary of the method: as §2
K562 [13] = assay: Induction of apoptosis in human K562 cells assessed as caspase 3 activation at 1.25 uM after 48 hrs by flow cytometry; type: functional, cell-based; summary of the method: as §2
K562 [14] = assay: Induction of apoptosis in human K562 cells assessed as caspase 3 activation at 1.25 uM after 24 hrs by flow cytometry; type: functional, cell-based; summary of the method: as §2
K562 [15] = assay: Induction of apoptosis in human K562 cells assessed as increase in mitochondrial mass at […] after 48 hrs using 10-N-nonyl acridine orange staining by flow cytometry; type: functional, cell-based

IC50 (CCRF-CEM) [µM]	IC50 (HeLa) [µM]	IC50 (MOLT-4) [µM]	IC50 (L1210) [µM]	solubility [3]	IC50 [4] [µM]	Compound	IC50 (FM3A) [µM]	Activity (K562 [5]) [%]	IC75 (K562 [7]) [µM]	Activity (K562 [8]) [%]	Activity (K562 [9]) [%]	Activity (K562 [10]) [%]	further results
1.5	0.61	1.3	1.9	–	–	C=C(Br)C(=O)Nc1ccc(C(=O)/C=C/c2ccc(N(C)C)cc2)cc1	2.8	–	–	–	–	–	Activity (K562 [1]): Active; Activity (K562 [2]): Active
0.84	0.51	0.68	0.63	Insoluble	> 40	C=C(Br)C(=O)Nc1ccc(C(=O)/C=C/c2ccc(OC)c(OC)c2OC)cc1	0.53	13.7	0.71	57.8	13.6	14.9	Activity (K562 [6]): Active; IC50 (K562 [7]): 0.2 µM
0.75	0.75	0.61	0.24	Insoluble	> 40	C=C(Br)C(=O)Nc1ccc(/C=C/C(=O)c2ccc(OCC)cc2)cc1	0.68	16.5	0.85	52.3	11.6	19.6	Activity (K562 [11]): Active; Activity (K562 [12]): Active; Activity (K562 [13]): Active; Activity (K562 [14]): Active; Activity (K562 [15]): Active

From ChEMBL document CHEMBL1153932, “Hybrid alpha-bromoacryloylamido chalcones. Design, synthesis and biological evaluation” (Bioorg Med Chem Lett, 2009)
